Reference: ChEMBL document CHEMBL2346629, “Discovery and characterization of novel allosteric FAK inhibitors” (Eur J Med Chem, 2013)

Legend:
[1] = molecular target: T1, Protein-tyrosine kinase 2-beta (Homo sapiens, UniProt Q14289); test: Inhibition of human 6His-tagged unphosphorylated PYK2 (1 to 967) using Poly-(GT)-biotin as substrate by AlphaScreen assay in presence of [gamma-33P]ATP
[2] = molecular target: T1, Protein-tyrosine kinase 2-beta; test: Inhibition of human GST-tagged phosphorylated full length PYK2 (1 to 967) using Poly-(GT)-biotin as substrate by HTRF analysis in presence of [gamma-33P]ATP
[3] = Inhibition of PDGFRa D824V mutant (unknown origin) using [gamma-33P]ATP; set-up: species or system Homo sapiens
[4] = molecular target: Tyrosine-protein kinase Yes (Homo sapiens, UniProt P07947); test: Inhibition of YES (unknown origin) using [gamma-33P]ATP
Method in brief: (§1)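 Radiometric kinase profiling service covering 288 kinases (261 wild-type, 27 mutant). Inhibition was read as incorporation from [γ-³³P]ATP.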

[5] = molecular target: Mast/stem cell growth factor receptor Kit (Homo sapiens, UniProt P10721, D816V); test: Inhibition of c-Kit D816V mutant (unknown origin) using [gamma-33P]ATP; method in brief: as §1
[6] = molecular target: Mitogen-activated protein kinase kinase kinase 9 (Homo sapiens, UniProt P80192); test: Inhibition of MLK1 (unknown origin) using [gamma-33P]ATP; method in brief: as §1
[7] = molecular target: Mitogen-activated protein kinase kinase kinase kinase 4 (Homo sapiens, UniProt O95819); test: Inhibition of HGK (unknown origin) using [gamma-33P]ATP; method in brief: as §1
[8] = molecular target: Myosin light chain kinase, smooth muscle (Homo sapiens, UniProt Q15746); test: Inhibition of MLCK (unknown origin) using [gamma-33P]ATP; method in brief: as §1
[9] = molecular target: Mitogen-activated protein kinase kinase kinase kinase 2 (Homo sapiens, UniProt Q12851); test: Inhibition of GCK (unknown origin) using [gamma-33P]ATP; method in brief: as §1
[10] = molecular target: Tyrosine-protein kinase Fgr (Homo sapiens, UniProt P09769); test: Inhibition of FGR (unknown origin) using [gamma-33P]ATP
Method in brief: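 Reaction Biology HotSpot radiometric profiling panel of 288 kinases (261 wild-type, 27 mutant). Kinase activity was read out by incorporation of [γ-33P]ATP.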

[11] = molecular target: Tyrosine-protein kinase Fyn (Homo sapiens, UniProt P06241); test: Inhibition of FYN (unknown origin) using [gamma-33P]ATP; method in brief: as §1
[12] = molecular target: Serine/threonine-protein kinase Chk2 (Homo sapiens, UniProt O96017); test: Inhibition of CHK2 (unknown origin) using [gamma-33P]ATP
Method in brief: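 Radiometric profiling across 288 kinases (261 wild-type, 27 mutant), run as an outsourced service. Inhibition read out as [gamma-33P]ATP incorporation into substrate.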

Focal adhesion kinase 1 [13] = molecular target: T2, Focal adhesion kinase 1 (Homo sapiens, UniProt Q05397); test: Inhibition of human FLAG-tagged unphosphorylated full length FAK expressed in baculovirus expression system incubated for 60 mins prior to 1000 uM of ATP addition by AlphaScreen assay
Focal adhesion kinase 1 [14] = molecular target: T2, Focal adhesion kinase 1; test: Inhibition of human FLAG-tagged unphosphorylated full length FAK expressed in baculovirus expression system incubated for 5 mins prior to 1000 uM of ATP addition by AlphaScreen assay
Focal adhesion kinase 1 [15] = molecular target: T2, Focal adhesion kinase 1; test: Inhibition of human FLAG-tagged unphosphorylated full length FAK expressed in baculovirus expression system incubated for 60 mins prior to 0.5 uM of ATP addition by AlphaScreen assay
Focal adhesion kinase 1 [16] = molecular target: T2, Focal adhesion kinase 1; test: Inhibition of human FLAG-tagged unphosphorylated full length FAK expressed in baculovirus expression system incubated for 5 mins prior to 0.5 uM ATP addition by AlphaScreen assay
Focal adhesion kinase 1 [17] = molecular target: T2, Focal adhesion kinase 1; test: Inhibition of human GST-tagged phosphorylated full length FAK incubated for 60 mins prior to 1000 uM of ATP addition by HTRF analysis
Focal adhesion kinase 1 [18] = molecular target: T2, Focal adhesion kinase 1; test: Inhibition of human GST-tagged phosphorylated full length FAK incubated for 5 mins prior to 1000 uM of ATP addition by HTRF analysis
Focal adhesion kinase 1 [19] = molecular target: T2, Focal adhesion kinase 1; test: Inhibition of human GST-tagged phosphorylated full length FAK incubated for 60 mins prior to 0.5 uM of ATP addition by HTRF analysis
Focal adhesion kinase 1 [20] = molecular target: T2, Focal adhesion kinase 1; test: Inhibition of human GST-tagged phosphorylated full length FAK incubated for 5 mins prior to 0.5 uM of ATP addition by HTRF analysis
Focal adhesion kinase 1 [21] = molecular target: T2, Focal adhesion kinase 1
Focal adhesion kinase 1 [22] = molecular target: T2, Focal adhesion kinase 1; remark: listed apart in the source
Focal adhesion kinase 1 [23] = molecular target: T2, Focal adhesion kinase 1; remark: listed apart in the source
Focal adhesion kinase 1 [24] = molecular target: T2, Focal adhesion kinase 1; remark: listed apart in the source

T2 sequence (Q05397 whole entry): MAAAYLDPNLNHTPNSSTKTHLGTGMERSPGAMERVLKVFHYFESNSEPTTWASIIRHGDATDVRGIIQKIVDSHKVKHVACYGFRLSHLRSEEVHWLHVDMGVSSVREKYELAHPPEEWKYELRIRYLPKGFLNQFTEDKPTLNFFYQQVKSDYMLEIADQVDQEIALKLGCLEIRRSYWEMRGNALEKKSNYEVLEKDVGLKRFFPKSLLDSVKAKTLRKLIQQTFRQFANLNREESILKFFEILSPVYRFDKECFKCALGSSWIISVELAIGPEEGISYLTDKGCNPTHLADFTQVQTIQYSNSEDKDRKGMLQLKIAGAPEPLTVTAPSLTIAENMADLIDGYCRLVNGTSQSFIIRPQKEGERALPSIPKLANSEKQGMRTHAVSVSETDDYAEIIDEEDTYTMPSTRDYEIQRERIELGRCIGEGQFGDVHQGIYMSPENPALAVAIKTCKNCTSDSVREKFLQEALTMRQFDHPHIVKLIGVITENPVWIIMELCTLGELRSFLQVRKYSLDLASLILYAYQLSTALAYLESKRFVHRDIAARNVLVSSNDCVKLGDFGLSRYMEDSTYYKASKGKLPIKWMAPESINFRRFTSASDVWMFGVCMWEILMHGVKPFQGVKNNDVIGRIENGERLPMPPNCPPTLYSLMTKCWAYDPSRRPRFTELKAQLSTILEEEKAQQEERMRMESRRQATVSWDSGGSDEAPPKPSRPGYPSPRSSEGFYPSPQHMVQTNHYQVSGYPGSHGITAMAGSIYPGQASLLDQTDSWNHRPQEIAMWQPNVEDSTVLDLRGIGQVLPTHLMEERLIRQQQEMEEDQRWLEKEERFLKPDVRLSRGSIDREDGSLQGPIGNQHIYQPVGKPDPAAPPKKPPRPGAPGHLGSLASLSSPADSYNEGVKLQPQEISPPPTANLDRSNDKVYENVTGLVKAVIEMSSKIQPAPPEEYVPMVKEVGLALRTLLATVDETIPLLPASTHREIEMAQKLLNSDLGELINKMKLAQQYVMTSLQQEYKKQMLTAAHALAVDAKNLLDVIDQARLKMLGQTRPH
Mitogen-activated protein kinase kinase kinase 9, sequence (P80192 whole entry): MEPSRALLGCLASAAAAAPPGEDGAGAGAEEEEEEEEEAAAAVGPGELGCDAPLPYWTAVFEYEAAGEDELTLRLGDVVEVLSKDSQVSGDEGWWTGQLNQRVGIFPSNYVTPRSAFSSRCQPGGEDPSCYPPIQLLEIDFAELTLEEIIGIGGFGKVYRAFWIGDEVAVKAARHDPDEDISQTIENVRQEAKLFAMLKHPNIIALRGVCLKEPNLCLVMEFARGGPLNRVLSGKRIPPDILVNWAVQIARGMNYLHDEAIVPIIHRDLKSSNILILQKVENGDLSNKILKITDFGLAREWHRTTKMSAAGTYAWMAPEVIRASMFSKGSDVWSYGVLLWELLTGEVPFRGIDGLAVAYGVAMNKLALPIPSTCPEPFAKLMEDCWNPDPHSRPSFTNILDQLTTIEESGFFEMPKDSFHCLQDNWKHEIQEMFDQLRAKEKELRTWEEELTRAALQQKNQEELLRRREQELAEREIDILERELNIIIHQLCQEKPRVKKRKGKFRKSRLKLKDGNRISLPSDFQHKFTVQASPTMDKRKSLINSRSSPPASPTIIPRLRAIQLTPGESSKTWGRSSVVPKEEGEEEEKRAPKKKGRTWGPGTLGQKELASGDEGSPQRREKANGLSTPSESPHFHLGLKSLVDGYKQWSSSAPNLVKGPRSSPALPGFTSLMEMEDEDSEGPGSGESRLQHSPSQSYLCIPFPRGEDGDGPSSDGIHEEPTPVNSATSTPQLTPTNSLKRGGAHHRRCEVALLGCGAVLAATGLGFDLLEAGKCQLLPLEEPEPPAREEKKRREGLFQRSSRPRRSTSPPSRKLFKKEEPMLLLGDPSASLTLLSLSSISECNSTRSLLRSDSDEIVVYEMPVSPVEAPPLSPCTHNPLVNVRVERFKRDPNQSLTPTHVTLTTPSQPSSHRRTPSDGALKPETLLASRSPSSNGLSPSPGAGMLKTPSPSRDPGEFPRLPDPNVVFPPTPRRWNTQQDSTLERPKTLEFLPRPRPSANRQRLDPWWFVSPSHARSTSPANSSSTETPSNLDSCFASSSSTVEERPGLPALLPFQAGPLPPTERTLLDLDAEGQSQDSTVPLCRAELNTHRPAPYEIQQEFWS
Tyrosine-protein kinase Fgr, sequence (P09769 whole entry): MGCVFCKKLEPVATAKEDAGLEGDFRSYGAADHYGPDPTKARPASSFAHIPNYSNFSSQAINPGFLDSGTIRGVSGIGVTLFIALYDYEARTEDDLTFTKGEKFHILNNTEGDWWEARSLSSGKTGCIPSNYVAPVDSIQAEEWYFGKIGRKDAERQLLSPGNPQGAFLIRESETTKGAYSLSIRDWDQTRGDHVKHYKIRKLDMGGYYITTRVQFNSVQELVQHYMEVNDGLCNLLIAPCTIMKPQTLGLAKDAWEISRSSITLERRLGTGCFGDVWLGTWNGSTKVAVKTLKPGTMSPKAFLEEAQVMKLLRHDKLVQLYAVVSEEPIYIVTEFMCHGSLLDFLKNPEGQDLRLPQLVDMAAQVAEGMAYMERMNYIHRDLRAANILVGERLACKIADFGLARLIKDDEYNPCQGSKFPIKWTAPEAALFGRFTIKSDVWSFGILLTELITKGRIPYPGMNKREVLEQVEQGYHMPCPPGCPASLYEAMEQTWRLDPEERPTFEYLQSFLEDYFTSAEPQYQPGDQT
T1 sequence (Q14289 whole entry): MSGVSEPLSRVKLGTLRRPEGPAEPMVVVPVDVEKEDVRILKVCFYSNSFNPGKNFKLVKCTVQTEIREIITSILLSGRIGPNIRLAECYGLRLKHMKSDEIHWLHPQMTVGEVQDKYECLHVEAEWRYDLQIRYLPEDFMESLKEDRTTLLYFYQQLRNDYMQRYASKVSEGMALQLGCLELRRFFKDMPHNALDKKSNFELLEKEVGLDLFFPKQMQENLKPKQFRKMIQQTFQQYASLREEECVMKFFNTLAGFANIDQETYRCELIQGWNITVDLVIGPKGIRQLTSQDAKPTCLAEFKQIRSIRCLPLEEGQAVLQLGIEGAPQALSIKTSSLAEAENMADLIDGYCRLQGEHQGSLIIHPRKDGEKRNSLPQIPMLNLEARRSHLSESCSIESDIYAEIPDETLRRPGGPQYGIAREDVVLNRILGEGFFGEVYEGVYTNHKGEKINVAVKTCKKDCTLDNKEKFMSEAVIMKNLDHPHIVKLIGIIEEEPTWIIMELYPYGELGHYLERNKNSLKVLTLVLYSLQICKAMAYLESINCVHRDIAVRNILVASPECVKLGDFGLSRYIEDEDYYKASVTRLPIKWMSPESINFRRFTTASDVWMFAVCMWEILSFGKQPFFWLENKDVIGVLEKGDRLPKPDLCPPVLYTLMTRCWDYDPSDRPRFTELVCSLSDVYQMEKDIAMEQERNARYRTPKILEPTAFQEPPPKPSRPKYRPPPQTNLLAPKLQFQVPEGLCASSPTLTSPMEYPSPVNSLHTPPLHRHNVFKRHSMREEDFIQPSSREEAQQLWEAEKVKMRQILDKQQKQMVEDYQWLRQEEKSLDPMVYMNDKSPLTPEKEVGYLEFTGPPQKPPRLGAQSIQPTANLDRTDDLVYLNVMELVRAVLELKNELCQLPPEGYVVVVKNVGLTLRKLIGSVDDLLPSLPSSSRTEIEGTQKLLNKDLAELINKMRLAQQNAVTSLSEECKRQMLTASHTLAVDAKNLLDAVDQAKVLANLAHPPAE
Mast/stem cell growth factor receptor Kit, sequence (P10721 26-976 D816V limits assumed): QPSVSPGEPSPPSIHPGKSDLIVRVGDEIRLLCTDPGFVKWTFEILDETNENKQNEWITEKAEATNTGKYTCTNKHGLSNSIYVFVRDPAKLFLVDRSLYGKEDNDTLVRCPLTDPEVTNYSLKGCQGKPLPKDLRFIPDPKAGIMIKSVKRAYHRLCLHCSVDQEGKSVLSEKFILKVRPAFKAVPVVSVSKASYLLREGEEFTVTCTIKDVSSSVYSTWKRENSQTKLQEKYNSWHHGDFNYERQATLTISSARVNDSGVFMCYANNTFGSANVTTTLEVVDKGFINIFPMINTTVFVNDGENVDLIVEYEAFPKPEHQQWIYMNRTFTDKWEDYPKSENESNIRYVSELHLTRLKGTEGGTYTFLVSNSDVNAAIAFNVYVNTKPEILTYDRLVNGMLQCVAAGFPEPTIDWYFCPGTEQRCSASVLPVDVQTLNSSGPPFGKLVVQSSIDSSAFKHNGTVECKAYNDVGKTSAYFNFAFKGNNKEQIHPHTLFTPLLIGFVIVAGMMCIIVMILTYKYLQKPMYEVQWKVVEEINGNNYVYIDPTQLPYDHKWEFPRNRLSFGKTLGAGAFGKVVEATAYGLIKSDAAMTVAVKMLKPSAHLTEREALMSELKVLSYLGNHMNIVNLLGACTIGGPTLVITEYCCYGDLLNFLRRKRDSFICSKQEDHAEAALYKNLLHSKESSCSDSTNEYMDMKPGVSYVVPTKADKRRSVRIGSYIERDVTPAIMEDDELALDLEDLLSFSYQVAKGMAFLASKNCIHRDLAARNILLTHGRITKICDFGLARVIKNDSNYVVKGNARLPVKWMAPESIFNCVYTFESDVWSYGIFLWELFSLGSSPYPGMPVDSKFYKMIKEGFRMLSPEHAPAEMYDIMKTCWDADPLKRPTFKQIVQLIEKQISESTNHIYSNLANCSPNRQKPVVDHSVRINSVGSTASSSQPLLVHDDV

| Compound | IC50 [4] | IC50 [5] | IC50 [6] | IC50 [7] | IC50 [8] | IC50 [9] | IC50 [10] | IC50 [11] | IC50 [12] | further results |
| --- | --- | --- | --- | --- | --- | --- | --- | --- | --- | --- |
| CCc1ccc(-c2ccc3c(c2)-c2c(cnn2CC)S(=O)(=O)N3C)cc1 | > 10 µM | > 10 µM | > 10 µM | > 10 µM | > 10 µM | > 10 µM | > 10 µM | > 10 µM | > 10 µM | IC50 [1]: > 30 µM; IC50 [2]: > 30 µM; IC50 [3]: > 10 µM; IC50 (Focal adhesion kinase 1 [13]): 3.2 µM; IC50 (Focal adhesion kinase 1 [14]): > 10 µM; IC50 (Focal adhesion kinase 1 [15]): 3.2 µM; IC50 (Focal adhesion kinase 1 [16]): > 10 µM; IC50 (Focal adhesion kinase 1 [17]): > 30 µM; IC50 (Focal adhesion kinase 1 [18]): > 30 µM; IC50 (Focal adhesion kinase 1 [19]): > 30 µM; IC50 (Focal adhesion kinase 1 [20]): > 30 µM; IC50 (Focal adhesion kinase 1 [21]): 1 µM; IC50 (Focal adhesion kinase 1 [22]): 3 µM; IC50 (Focal adhesion kinase 1 [23]): 1.3 µM; IC50 (Focal adhesion kinase 1 [24]): 1.6 µM |
| CCc1ccc(-c2ccc3c(c2)-c2n[nH]cc2S(=O)(=O)N3C)cc1 | 1.8 µM | 2.8 µM | 0.37 µM | 1.6 µM | 4 µM | 3 µM | 1.9 µM | 2.8 µM | 3.4 µM | – |
